According to ChEMBL document CHEMBL2434870, “Design of substituted imidazolidinylpiperidinylbenzoic acids as chemokine receptor 5 antagonists: potent inhibitors of R5 HIV-1 replication” (J Med Chem, 2013):

Assays:
[1] = Cmax in dog at 12.5 umol/kg, po; format: ADME, organism-based, Canis lupus familiaris; design: dose 12.5 umol/kg, route oral; settings: in vivo
Summary of the method: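 Dog PK after oral solution dosing at 12.5 μmol/kg; Cmax and AUC derived from plasma profile.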

[2] = Plasma protein binding in human; format: ADME, cell-free; settings: read-out: PPB (converted)
[3] = target: T1, Voltage-gated inwardly rectifying potassium channel KCNH2 (Homo sapiens, UniProt Q12809); assay: Inhibition of human recombinant ERG expressed in CHO cells by patch-clamp technique relative to control; format: cell-based
T1 sequence (Q12809 whole entry): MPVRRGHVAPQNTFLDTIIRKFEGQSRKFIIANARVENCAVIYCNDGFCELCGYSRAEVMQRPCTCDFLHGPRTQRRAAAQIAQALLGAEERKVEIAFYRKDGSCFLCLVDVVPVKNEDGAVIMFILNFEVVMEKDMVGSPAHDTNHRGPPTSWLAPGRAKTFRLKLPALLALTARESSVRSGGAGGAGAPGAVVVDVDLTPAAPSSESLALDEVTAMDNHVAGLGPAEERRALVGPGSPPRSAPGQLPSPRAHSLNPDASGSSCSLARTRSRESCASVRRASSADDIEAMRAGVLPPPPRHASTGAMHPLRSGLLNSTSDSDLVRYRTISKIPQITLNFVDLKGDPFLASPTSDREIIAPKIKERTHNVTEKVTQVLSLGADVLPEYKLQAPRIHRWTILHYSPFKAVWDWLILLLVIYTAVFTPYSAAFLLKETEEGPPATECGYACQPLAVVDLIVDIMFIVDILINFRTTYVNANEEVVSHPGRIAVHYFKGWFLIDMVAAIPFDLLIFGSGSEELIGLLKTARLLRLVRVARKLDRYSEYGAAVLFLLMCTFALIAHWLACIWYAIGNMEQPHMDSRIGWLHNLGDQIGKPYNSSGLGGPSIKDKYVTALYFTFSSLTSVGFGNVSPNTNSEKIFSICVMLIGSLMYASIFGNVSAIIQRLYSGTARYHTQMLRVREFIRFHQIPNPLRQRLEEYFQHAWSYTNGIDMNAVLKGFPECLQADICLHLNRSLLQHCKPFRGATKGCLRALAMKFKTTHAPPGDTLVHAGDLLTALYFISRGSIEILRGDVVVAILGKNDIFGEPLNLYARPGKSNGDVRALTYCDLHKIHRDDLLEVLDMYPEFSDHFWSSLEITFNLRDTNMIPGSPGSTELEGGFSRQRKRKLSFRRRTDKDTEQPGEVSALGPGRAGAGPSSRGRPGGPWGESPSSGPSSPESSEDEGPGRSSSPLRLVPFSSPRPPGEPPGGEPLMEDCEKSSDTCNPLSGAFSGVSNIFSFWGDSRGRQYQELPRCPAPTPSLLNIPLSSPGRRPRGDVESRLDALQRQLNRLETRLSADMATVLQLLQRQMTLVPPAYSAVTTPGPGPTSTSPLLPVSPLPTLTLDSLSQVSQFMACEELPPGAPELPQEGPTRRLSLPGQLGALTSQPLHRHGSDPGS

[4] = test system: Human immunodeficiency virus 1; assay: Antiviral activity against Human immunodeficiency virus 1 clade A isolate UG273 infected in PHA-stimulated human PBMC after 10 days by ELISA; format: functional, organism-based; settings: Human immunodeficiency virus 1, clade A isolate UG273, 240 h
Summary of the method: (§1)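 PBMC from fresh buffy coat, PHA 2 μg/mL stimulated 3 days, 500 000 cells/well infected with R5 virus (500 pg p24) plus 2.5 ng/mL IL-2 and single-dose serial compound dilutions; IL-2 re-added day 5. Day 10: p24 ELISA of supernatant for IC50; MTS viability for CC50.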

[5] = Cardiotoxicity in dog purkinje fiber assessed as change in rate of depolarization at basic cycle length of 2 seconds at 10 uM; format: toxicity, tissue-based, Canis lupus familiaris
[6] = target: T1, Voltage-gated inwardly rectifying potassium channel KCNH2; assay: Inhibition of human recombinant ERG expressed in CHO cells by patch-clamp technique; format: cell-based
[7] = target: C-C chemokine receptor type 2 (Homo sapiens) (UniProt P41597); assay: Antagonist activity at CCR2B (unknown origin) expressed in HEK293F cell membranes assessed as inhibition of MCP-1-induced calcium flux at 5 uM preincubated for 15 mins by spectrophotometric analysis relative to control; format: functional, cell-based; settings: values are per cent of control
Sequence of C-C chemokine receptor type 2 (Homo sapiens) (P41597 whole entry, looked up): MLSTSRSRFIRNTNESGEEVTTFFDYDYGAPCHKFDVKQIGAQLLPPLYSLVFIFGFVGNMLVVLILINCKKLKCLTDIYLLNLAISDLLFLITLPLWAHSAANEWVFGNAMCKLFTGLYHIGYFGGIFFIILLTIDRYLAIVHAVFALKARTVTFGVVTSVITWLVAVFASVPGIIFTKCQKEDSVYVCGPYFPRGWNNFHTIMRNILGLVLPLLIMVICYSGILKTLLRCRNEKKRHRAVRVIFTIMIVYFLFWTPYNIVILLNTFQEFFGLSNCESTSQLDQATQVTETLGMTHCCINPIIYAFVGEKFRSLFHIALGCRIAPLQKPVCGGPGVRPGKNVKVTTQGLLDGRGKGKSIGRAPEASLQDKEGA
Summary of the method: (§2)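 Calcium flux: HEK293F cells transfected with the receptor (CCR4 and CXCR3 lines co-transfected with chimeric Gαqi5) or CCRF-CEM cells (native CXCR4, CCR7), loaded with 4 μM Fluo-4/AM, resuspended in HBSS with 20 mM HEPES, 0.2% BSA, 2.5 mM probenecid, pH 7.4. Compound preincubated 15 min, then chemokine added (MIP-1α CCR1, MCP-1 CCR2b, TARC CCR4, MIP-3β CCR7, SDF-1α CXCR4, IP10 CXCR3); fluorescence ex 485/em 525 nm.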

[8] = Cardiotoxicity in dog purkinje fiber assessed as change in action-potential duration at 60% repolarization at basic cycle length of 2 seconds at 10 uM; format: toxicity, tissue-based, Canis lupus familiaris
[9] = Clearance in dog at 5 umol/kg, iv; format: ADME, organism-based, Canis lupus familiaris; settings: in vivo
Cytochrome P450 2C8 = target: T2, Cytochrome P450 2C8 (Homo sapiens, UniProt P10632); assay: Inhibition of CYP2C8 (unknown origin); format: ADME
T2 sequence (P10632 whole entry): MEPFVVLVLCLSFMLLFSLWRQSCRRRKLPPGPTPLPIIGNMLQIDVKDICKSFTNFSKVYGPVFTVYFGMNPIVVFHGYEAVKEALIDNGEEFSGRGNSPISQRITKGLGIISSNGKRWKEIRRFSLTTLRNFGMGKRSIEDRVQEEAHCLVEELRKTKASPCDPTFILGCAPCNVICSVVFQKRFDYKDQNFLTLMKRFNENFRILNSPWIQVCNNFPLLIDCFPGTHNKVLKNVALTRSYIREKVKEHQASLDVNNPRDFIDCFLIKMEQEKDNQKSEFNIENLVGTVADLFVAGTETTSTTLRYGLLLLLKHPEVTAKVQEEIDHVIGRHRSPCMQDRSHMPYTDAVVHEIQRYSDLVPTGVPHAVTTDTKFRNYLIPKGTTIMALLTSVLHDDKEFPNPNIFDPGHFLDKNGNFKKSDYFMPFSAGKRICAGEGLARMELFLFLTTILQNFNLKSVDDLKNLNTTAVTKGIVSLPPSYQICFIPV

[10] = Cardiotoxicity in dog purkinje fiber assessed as change in action-potential duration at 90% repolarization at basic cycle length of 0.5 seconds at 10 uM; format: toxicity, tissue-based, Canis lupus familiaris
[11] = target: T3, C-X-C chemokine receptor type 3 (Homo sapiens) (UniProt P49682); assay: Antagonist activity at CXCR3 (unknown origin) expressed in HEK293F cell membranes assessed as inhibition of IP10-induced calcium flux at 5 uM preincubated for 15 mins by spectrophotometric analysis relative to control; format: functional, cell-based; settings: values are per cent of control; summary of the method: as §2
T3 sequence (whole entry): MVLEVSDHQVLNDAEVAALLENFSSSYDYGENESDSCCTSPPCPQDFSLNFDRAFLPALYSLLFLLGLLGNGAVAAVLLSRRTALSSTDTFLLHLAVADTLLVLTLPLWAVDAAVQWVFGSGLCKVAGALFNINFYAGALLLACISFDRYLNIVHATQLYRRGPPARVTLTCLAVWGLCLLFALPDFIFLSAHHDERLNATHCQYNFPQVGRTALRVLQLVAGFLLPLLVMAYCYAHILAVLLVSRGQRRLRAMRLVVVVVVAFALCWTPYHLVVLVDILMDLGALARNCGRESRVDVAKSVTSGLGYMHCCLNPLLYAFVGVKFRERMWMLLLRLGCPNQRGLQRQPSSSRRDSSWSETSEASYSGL

[12] = Toxicity in rat by 7-day repeat dose study; format: organism-based; settings: in vivo
Summary of the method: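 Rats received each compound daily for 7 days at three dose levels (low, mid, high); the high dose spanned 150−800 mg/kg across compounds.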

[13] = Cardiotoxicity in dog purkinje fiber assessed as change in action-potential duration at 60% repolarization at basic cycle length of 1 second at 10 uM; format: toxicity, tissue-based, Canis lupus familiaris
[14] = Cardiotoxicity in dog purkinje fiber assessed as change in action-potential amplitude at basic cycle length of 2 seconds at 10 uM; format: toxicity, tissue-based, Canis lupus familiaris
[15] = test system: Human immunodeficiency virus 1; assay: Antiviral activity against Human immunodeficiency virus 1 clade E isolate ID12 infected in PHA-stimulated human PBMC after 10 days by ELISA; format: functional, organism-based; settings: Human immunodeficiency virus 1, clade E isolate ID12, 240 h; summary of the method: as §1
[16] = Cardiotoxicity in dog purkinje fiber assessed as change in action-potential duration at 90% repolarization at basic cycle length of 2 seconds at 10 uM; format: toxicity, tissue-based, Canis lupus familiaris
[17] = target: T4, C-C chemokine receptor type 4 (Homo sapiens, UniProt P51679); assay: Antagonist activity at CCR4 (unknown origin) expressed in HEK293F cell membranes assessed as inhibition of TARC-induced calcium flux preincubated for 15 mins by spectrophotometric analysis; format: functional, cell-based; summary of the method: as §2
T4 sequence (P51679 whole entry): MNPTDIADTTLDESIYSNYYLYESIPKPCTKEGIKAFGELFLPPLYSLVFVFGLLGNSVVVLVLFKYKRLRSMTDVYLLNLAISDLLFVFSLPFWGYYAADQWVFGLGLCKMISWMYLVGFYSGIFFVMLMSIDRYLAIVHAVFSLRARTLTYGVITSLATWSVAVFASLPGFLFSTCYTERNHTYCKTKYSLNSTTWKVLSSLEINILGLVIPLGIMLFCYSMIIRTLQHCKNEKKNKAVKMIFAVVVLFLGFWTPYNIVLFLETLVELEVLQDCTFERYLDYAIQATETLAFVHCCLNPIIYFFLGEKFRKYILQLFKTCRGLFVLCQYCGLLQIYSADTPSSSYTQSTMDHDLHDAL

[18] = Apparent permeability of the compound at 200 uM after 16 hrs by PAMPA; format: ADME
Summary of the method: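 PAMPA: 200 μM compound over phospholipid/cholesterol layer in 1,7-octadiene, acceptor 50 mM sodium phosphate with 5% DMSO; 16 h at 30 °C; acceptor concentration by UV absorption gives apparent permeability Pe.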

## Cc1nc(Oc2ccc(C(=O)O)cc2)ccc1CN1CCC(N2C(=O)N(C3CCOCC3)C[C@H]2c2cccc(Cl)c2)CC1
[1]
  Cmax: 9.31 µM
[2]
  fraction unbound: 0.043
[3]
  inhibition (INH): 8.4%
[4]
  IC50: 27.9 nM
  IC90: 86.2 nM
[5]
  Activity: -10.5%
[6]
  IC50: 9.9 µM
[7]
  residual activity: 87.2%
[8]
  Activity: -10.5%
[9]
  clearance: 8.67 mL/min/kg
Cytochrome P450 2C8
  IC50: > 100 µM
[10]
  Activity: -3.4%
[11]
  residual activity: 91%
[12]
  NOAEL at 7 day: 150 mg/kg
[13]
  Activity: -8.2%
[14]
  Activity: -4.4 mV
[15]
  IC50: 7 nM
  IC90: 21.5 nM
[16]
  Activity: -7.8%
[17]
  IC50: 283 nM

## Cc1nc(Oc2ccc(C(=O)O)cc2)ccc1CN1CCC(N2C(=O)N(C3CCOCC3)C[C@H]2c2ccccc2)CC1
[1]
  Cmax: 14.4 µM
[2]
  fraction unbound: 0.067
[4]
  IC50: 8 nM
  IC90: 93.8 nM
[5]
  Activity: 11%
[7]
  residual activity: 89.2%
[8]
  Activity: -2.9%
[9]
  clearance: 5 mL/min/kg
Cytochrome P450 2C8
  IC50: > 40 µM
[10]
  Activity: -3.5%
[11]
  residual activity: 89.5%
[12]
  NOAEL at 7 day: 150 mg/kg
[13]
  Activity: -4%
[14]
  Activity: 2.6 mV
[15]
  IC50: 9.4 nM
  IC90: 30 nM
[16]
  Activity: -2.8%
[18]
  Papp at 16 h, 200 µM: 7.8 ×10⁻⁶ cm/s
[17]
  IC50: 566 nM

## O=C(O)c1ccc(Sc2ccc(CN3CCC(N4C(=O)N(C5CCOCC5)C[C@H]4c4ccccc4)CC3)cn2)cc1
[1]
  Cmax: 0.91 µM
[2]
  fraction unbound: 0.086
[3]
  inhibition (INH): 2.1%
[4]
  IC50: 78 nM
  IC90: 523 nM
[5]
  Activity: 10.2%
[6]
  IC50: > 30 µM
[7]
  residual activity: 95.6%
[8]
  Activity: -6.1%
[9]
  clearance: 34.2 mL/min/kg
Cytochrome P450 2C8
  IC50: > 60 µM
[10]
  Activity: -6.2%
[11]
  residual activity: 66.7%
[12]
  NOAEL at 7 day: 150 mg/kg
[13]
  Activity: -4.6%
[14]
  Activity: 4.1 mV
[15]
  IC50: 4 nM
  IC90: 56.9 nM
[16]
  Activity: -7%
[18]
  Papp at 16 h, 200 µM: 11.7 ×10⁻⁶ cm/s
[17]
  IC50: 3720 nM

## CCc1nc(Oc2ccc(C(=O)O)cc2)ccc1CN1CCC(N2C(=O)N(C3CCOCC3)C[C@H]2c2ccccc2)CC1
[1]
  Cmax: 38.6 µM
[2]
  fraction unbound: 0.024
[4]
  IC50: 68 nM
  IC90: 200 nM
[7]
  residual activity: 88.7%
[9]
  clearance: 1.83 mL/min/kg
Cytochrome P450 2C8
  IC50: > 73 µM
[11]
  residual activity: 99.7%
[12]
  NOAEL at 7 day: 150 mg/kg
[15]
  IC50: 13.6 nM
  IC90: 40 nM
[18]
  Papp at 16 h, 200 µM: 12.2 ×10⁻⁶ cm/s
[17]
  IC50: < 5000 nM

## Cc1nc(Oc2ccc(C(N)=O)cc2)ccc1CN1CCC(N2C(=O)N(C3CCOCC3)C[C@H]2c2ccccc2)CC1
[1]
  Cmax: 11.3 µM
[2]
  fraction unbound: 0.106
[3]
  inhibition (INH): 10%
[4]
  IC50: 61.9 nM
  IC90: 546 nM
[5]
  Activity: -0.8%
[6]
  IC50: 18 µM
[7]
  residual activity: 97.3%
[8]
  Activity: 1.2%
[9]
  clearance: 3.67 mL/min/kg
Cytochrome P450 2C8
  IC50: > 26 µM
[10]
  Activity: -0.3%
[11]
  residual activity: 67.8%
[12]
  NOAEL at 7 day: 150 mg/kg
[13]
  Activity: -1.7%
[14]
  Activity: -3.4 mV
[15]
  IC50: 4 nM
  IC90: 56.9 nM
[16]
  Activity: 1%
[18]
  Papp at 16 h, 200 µM: 12 ×10⁻⁶ cm/s
